Test results from ChEMBL document CHEMBL4145574, “Inhibition of Breast Cancer Cell Migration by Cyclotides Isolated from Pombalia calceolaria” (J Nat Prod, 2018).
Where a SMILES comes first, the peptide text is derived from it. Bridges are numbered along the chain shown (N, C = ends).

Key:
MDA-MB-231 [1] = experiment: Cytotoxicity against human MDA-MB-231 cells assessed as cell death after 24 hrs by MTS assay; format: functional, cell-based; conditions: MDA-MB-231, 24 h
Outline: (§1)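 MDA-MB-231 cells in DMEM with 10% FBS at 37 °C, 5% CO2, seeded at 4 × 10^3 cells/well. After 24 h, seven concentrations (20−0.03 μM) were added in triplicate, with doxorubicin as control. After 24 h exposure, MTS was added for 4 h at 37 °C and absorbance read at 490 nm. Viability is relative to control wells; IC50 is from nonlinear regression. At least two independent experiments.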

MDA-MB-231 [2] = experiment: Cytotoxicity against human MDA-MB-231 cells assessed as cell detachment at 2 to 5 uM; format: cell-based; conditions: mda-mb-231, 5 µM
Outline: (§2)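 Toxicity was judged visually during the wound-healing assay. MDA-MB-231 monolayers were scratched, then incubated 22 h at 37 °C in medium with 10% FBS and compound at 10, 5, 2 or 1 μM. Cells were scored for detachment and for morphological change (volume reduction, membrane disintegration).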

MDA-MB-231 [3] = experiment: Cytotoxicity against human MDA-MB-231 cells assessed as membrane disintegration at 2 to 5 uM; format: cell-based; conditions: mda-mb-231, 5 µM; outline: as §2
MDA-MB-231 [4] = experiment: Cytotoxicity against human MDA-MB-231 cells assessed as membrane disintegration at 10 uM; format: cell-based; conditions: mda-mb-231, 10 µM; outline: as §2
MDA-MB-231 [5] = experiment: Cytotoxicity against human MDA-MB-231 cells assessed as cell detachment at 10 uM; format: cell-based; conditions: mda-mb-231, 10 µM; outline: as §2
MDA-MB-231 [6] = experiment: Cytotoxicity against human MDA-MB-231 cells assessed as reduction in cell volume at 2 to 5 uM; format: cell-based; conditions: mda-mb-231, 5 µM; outline: as §2
MDA-MB-231 [7] = experiment: Cytotoxicity against human MDA-MB-231 cells assessed as reduction in cell volume at 10 uM; format: cell-based; conditions: mda-mb-231, 10 µM; outline: as §2
MDA-MB-231 [8] = experiment: Inhibition of cell migration in human MDA-MB-231 cells at 1 uM incubated for 22 hrs by scratch wound healing assay relative to control; conditions: MDA-MB-231, 22 h
MDA-MB-231 [9] = experiment: Cytotoxicity against human MDA-MB-231 cells assessed as cell death at 20 uM after 24 hrs by MTS assay relative to control; format: functional; outline: as §1
MDA-MB-231 [10] = experiment: Inhibition of cell migration in human MDA-MB-231 cells at 5 uM incubated for […] by scratch wound healing assay relative to control; format: functional
Outline: (§3)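 MDA-MB-231 cells were seeded at 1 × 10^5 cells/well and grown to a confluent monolayer, then scratched with a pipet tip. Debris was rinsed with FBS-free medium. Cells were incubated 22 h at 37 °C in 10% FBS medium with compound (10, 5, 2, 1 μM), with colchicine as positive control. Wound areas were imaged at 0 and 22 h and measured. Two independent experiments in triplicate, reported as mean ± SD.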

MDA-MB-231 [11] = experiment: Inhibition of cell migration in human MDA-MB-231 cells at 2 uM incubated for […] by scratch wound healing assay relative to control; format: functional; outline: as §3
MDA-MB-231 [12] = experiment: Inhibition of cell migration in human MDA-MB-231 cells at 10 uM […] by scratch wound healing assay relative to control; format: functional; conditions: MDA-MB-231, 22 h, in the assay text read “22 hrs” for “24 hrs”
Outline: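 MDA-MB-231 cells in DMEM + 10% FBS, 37 °C, 5% CO2; 1 × 10^5 cells/well grown to confluence, monolayer scratched with pipet tip, debris rinsed with FBS-free medium. Incubated 22 h at 37 °C in 10% FBS medium with compound (10, 5, 2, 1 μM). Wound areas imaged at 0 and 22 h and measured; cell toxicity judged visually. Colchicine positive control. Two independent experiments in triplicate, mean ± SD.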

Q: Which IC50 (MDA-MB-231 [1]) does the source give for `COc1cccc2c1C(=O)c1c(O)c3c(c(O)c1C2=O)C[C@@](O)(C(=O)CO)C[C@@H]3O[C@H]1C[C@H](N)[C@H](O)[C@H](C)O1` [DOXORUBICIN] here?
A: 0.9 µM

Q: Which results are given for `CC[C@H](C)[C@@H]1NC(=O)[C@H](C)NC(=O)[C@H]([C@@H](C)O)NC(=O)[C@H]([C@@H](C)CC)NC(=O)[C@H]([C@@H](C)O)NC(=O)[C@@H]2CSSC[C@@H]3NC(=O)[C@H](C(C)C)NC(=O)[C@H](CCCNC(=N)N)NC(=O)[C@H](CC(=O)O)NC(=O)[C@H](CCCNC(=N)N)NC(=O)[C@@H]4CSSC[C@H](NC(=O)[C@H](CO)NC(=O)[C@H](CCC(=O)O)NC(=O)[C@H](C)NC(=O)[C@H](CSSC[C@H](NC(=O)CNC(=O)[C@H](CC(C)C)NC1=O)C(=O)N[C@@H](CO)C(=O)N4)NC(=O)[C@@H]1CCCN1C(=O)[C@H](CC(C)C)NC(=O)CNC(=O)[C@H](CC(=O)O)NC(=O)[C@H](Cc1ccc(O)cc1)NC3=O)C(=O)N[C@@H](C(C)C)C(=O)N[C@@H](Cc1ccccc1)C(=O)N[C@@H]([C@@H](C)CC)C(=O)N1CCC[C@H]1C(=O)N2` (cyclo(AESCVFIPCTITAILGCSCRDRVCYDGLPC); disulfide 4-19, 9-24, 17-30) [listing 1 of 2 here]?
A: Activity (MDA-MB-231 [2]): Toxic; Activity (MDA-MB-231 [3]): Toxic; IC50 (MDA-MB-231 [1]): 1.8 µM; Activity (MDA-MB-231 [4]): Toxic; Activity (MDA-MB-231 [5]): Toxic; Activity (MDA-MB-231 [6]): Toxic; Activity (MDA-MB-231 [7]): Toxic

Q: Which results are given for `CC[C@H](C)[C@@H]1NC(=O)[C@H](C)NC(=O)[C@H](CO)NC(=O)[C@H](CO)NC(=O)[C@H]([C@@H](C)CC)NC(=O)[C@@H]2CSSC[C@@H]3NC(=O)[C@H](C(C)C)NC(=O)[C@H](CCCN)NC(=O)[C@H](CC(N)=O)NC(=O)[C@H](CCCN)NC(=O)[C@@H]4CSSC[C@H](NC(=O)[C@H](CO)NC(=O)[C@H](CCC(=O)O)NC(=O)CNC(=O)[C@H](CSSC[C@H](NC(=O)CNC1=O)C(=O)N[C@@H](CO)C(=O)N4)NC(=O)[C@@H]1CCCN1C(=O)[C@H]([C@@H](C)CC)NC(=O)CNC[C@@H](C(N)=O)NC(=O)[C@H](CCCN)NC(=O)[C@H](Cc1ccc(O)cc1)NC3=O)C(=O)N[C@@H](C(C)C)C(=O)N[C@@H](Cc1c[nH]c3ccccc13)C(=O)N[C@@H]([C@@H](C)CC)C(=O)N1CCC[C@H]1C(=O)N2` [listing 1 of 2 here]?
A: inhibition at 1 µM (MDA-MB-231 [8]): 15%; Activity (MDA-MB-231 [9]): >80%; inhibition at 5 µM (MDA-MB-231 [10]): 60%; inhibition at 2 µM (MDA-MB-231 [11]): 50%

Q: `COc1cc2c(c(OC)c1OC)-c1ccc(OC)c(=O)cc1[C@@H](NC(C)=O)CC2` [COLCHICINE] was tested. Which inhibition at 1 µM (MDA-MB-231 [8]) did it give?
A: 75%

Q: And the inhibition at 10 µM (MDA-MB-231 [12])?
A: 85%

Q: Which Activity (MDA-MB-231 [2]) does the source give for `CC[C@H](C)[C@@H]1NC(=O)[C@H](C)NC(=O)[C@H]([C@@H](C)O)NC(=O)[C@H](C(C)C)NC(=O)[C@@H]2CSSC[C@@H]3NC(=O)[C@H](C(C)C)NC(=O)[C@H](CCCNC(=N)N)NC(=O)[C@H](CC(=O)O)NC(=O)[C@H](CCCN)NC(=O)[C@@H]4CSSC[C@H](NC(=O)[C@H](CO)NC(=O)[C@H](CCC(=O)O)NC(=O)[C@H](C)NC(=O)[C@H](CSSC[C@H](NC(=O)CNC(=O)[C@H](CC(C)C)NC1=O)C(=O)N[C@@H](CO)C(=O)N4)NC(=O)[C@@H]1CCCN1C(=O)[C@H]([C@@H](C)CC)NC(=O)CNC(=O)[C@H](CC(N)=O)NC(=O)[C@H](Cc1ccc(O)cc1)NC3=O)C(=O)N[C@@H](C(C)C)C(=O)N[C@@H](Cc1ccccc1)C(=O)N[C@@H]([C@@H](C)CC)C(=O)N1CCC[C@H]1C(=O)N2` [listing 1 of 2 here] here?
A: Toxic

Q: And the Activity (MDA-MB-231 [3])?
A: Toxic

Q: What about the IC50 (MDA-MB-231 [1]) of the same compound?
A: 2.7 µM

Q: And the Activity (MDA-MB-231 [4])?
A: Toxic

Q: What about the Activity (MDA-MB-231 [5]) of the same compound?
A: Toxic

Q: What about the Activity (MDA-MB-231 [6]) of the same compound?
A: Toxic

Q: What about the Activity (MDA-MB-231 [7]) of the same compound?
A: Toxic

Q: What does the source list for `CC[C@H](C)[C@@H]1NC(=O)[C@H](C)NC(=O)[C@H](CO)NC(=O)[C@H](CO)NC(=O)[C@H]([C@@H](C)CC)NC(=O)[C@@H]2CSSC[C@@H]3NC(=O)[C@H](C(C)C)NC(=O)[C@H](CCCN)NC(=O)[C@H](CC(N)=O)NC(=O)[C@H](CCCN)NC(=O)[C@@H]4CSSC[C@H](NC(=O)[C@H](CO)NC(=O)[C@H](CCC(=O)O)NC(=O)CNC(=O)[C@H](CSSC[C@H](NC(=O)CNC1=O)C(=O)N[C@@H](CO)C(=O)N4)NC(=O)[C@@H]1CCCN1C(=O)[C@H]([C@@H](C)CC)NC(=O)CNC[C@@H](C(N)=O)NC(=O)[C@H](CCCN)NC(=O)[C@H](Cc1ccc(O)cc1)NC3=O)C(=O)N[C@@H](C(C)C)C(=O)N[C@@H](Cc1c[nH]c3ccccc13)C(=O)N[C@@H]([C@@H](C)CC)C(=O)N1CCC[C@H]1C(=O)N2` [listing 2 of 2 here]?
A: IC50 (MDA-MB-231 [1]): 9.8 µM; Activity (MDA-MB-231 [4]): Toxic; Activity (MDA-MB-231 [5]): Toxic; Activity (MDA-MB-231 [7]): Toxic

Q: Which inhibition at 1 µM (MDA-MB-231 [8]) does the source give for `CC[C@H](C)[C@@H]1NC(=O)[C@H](C)NC(=O)[C@H]([C@@H](C)O)NC(=O)[C@H]([C@@H](C)CC)NC(=O)[C@H]([C@@H](C)O)NC(=O)[C@@H]2CSSC[C@@H]3NC(=O)[C@H](C(C)C)NC(=O)[C@H](CCCNC(=N)N)NC(=O)[C@H](CC(=O)O)NC(=O)[C@H](CCCNC(=N)N)NC(=O)[C@@H]4CSSC[C@H](NC(=O)[C@H](CO)NC(=O)[C@H](CCC(=O)O)NC(=O)[C@H](C)NC(=O)[C@H](CSSC[C@H](NC(=O)CNC(=O)[C@H](CC(C)C)NC1=O)C(=O)N[C@@H](CO)C(=O)N4)NC(=O)[C@@H]1CCCN1C(=O)[C@H](CC(C)C)NC(=O)CNC(=O)[C@H](CC(=O)O)NC(=O)[C@H](Cc1ccc(O)cc1)NC3=O)C(=O)N[C@@H](C(C)C)C(=O)N[C@@H](Cc1ccccc1)C(=O)N[C@@H]([C@@H](C)CC)C(=O)N1CCC[C@H]1C(=O)N2` (cyclo(AESCVFIPCTITAILGCSCRDRVCYDGLPC); disulfide 4-19, 9-24, 17-30) [listing 2 of 2 here] here?
A: 0%

Q: What about the Activity (MDA-MB-231 [9]) of the same compound?
A: >80%

Q: With `CC[C@H](C)[C@@H]1NC(=O)[C@H](C)NC(=O)[C@H]([C@@H](C)O)NC(=O)[C@H](C(C)C)NC(=O)[C@@H]2CSSC[C@@H]3NC(=O)[C@H](C(C)C)NC(=O)[C@H](CCCNC(=N)N)NC(=O)[C@H](CC(=O)O)NC(=O)[C@H](CCCN)NC(=O)[C@@H]4CSSC[C@H](NC(=O)[C@H](CO)NC(=O)[C@H](CCC(=O)O)NC(=O)[C@H](C)NC(=O)[C@H](CSSC[C@H](NC(=O)CNC(=O)[C@H](CC(C)C)NC1=O)C(=O)N[C@@H](CO)C(=O)N4)NC(=O)[C@@H]1CCCN1C(=O)[C@H]([C@@H](C)CC)NC(=O)CNC(=O)[C@H](CC(N)=O)NC(=O)[C@H](Cc1ccc(O)cc1)NC3=O)C(=O)N[C@@H](C(C)C)C(=O)N[C@@H](Cc1ccccc1)C(=O)N[C@@H]([C@@H](C)CC)C(=O)N1CCC[C@H]1C(=O)N2` [listing 2 of 2 here] as the compound, how does the inhibition at 1 µM (MDA-MB-231 [8]) read?
A: 0%

Q: And the Activity (MDA-MB-231 [9])?
A: >80%
